Here are results for 38 variants from the RNAGym collection of RNA variant scans (doi:10.1038/s41586-018-0170-7).

B1: tRNA (parent)
chain: GUUCCGUUGGCGUAAUGGUAACGCGUCUCCCUCCUAAGGAGAAGACUGCGGGUUCGAGUCCCGUACGGAACG

Variants of B1 are the subject of this series. The experiment in a line: yeast fitness, log relative to wild type (ln ratio); higher = fitter; tRNA-Arg(CCU), competitive growth, 37 C, 1 M NaCl. The gist of the method: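 Fitness is the natural log of a genotype's generation count divided by that of the wild type. A combinatorial library of tRNA-Arg(CCU) variants sat on a HIS3 centromeric plasmid in BY4742 lacking the chromosomal gene, from two independent transformations. Pools grew 4 generations in SC-HIS at 30 °C, then ~6.5 generations (~26.5 h) in SC-HIS 1M NaCl at 37 °C, with three outputs per input. Generations came from OD-scaled log2 output/input frequency, inverse-variance weighted across replicates, with variants counted by 125 bp paired-end Illumina sequencing.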
On to GGUCCGUUGGCGUAAUGGUAACGCGUUUCCCUCCUAAGGAGAAGACUGCGGGUUCGAGUCCCGUACGGGGUG, for which the “yeast fitness (ln)” value was -0.178.
The result for GGUCCGUUGGCGUAAUGGUAACGCGUUUCCCUCCUAAGGAGAAGACUGCGGGUUCGAGUCCCGUACGGAAUG reads -0.0721.
The value for GGUCCGUUGGCGUAAUGGUAACGCGUUUCCCUCCUAAGGAGACGACUGCGGGUUCGAGUCCCGUAUGGAAUG was -0.364; that for GGUCCGUUGGCGUAAUGGUAACGCGUUUCCCUCCUAAGGAGAAGACUGCGGGUUCGAGUCCCGUAUGGGAUG was -0.282.
The result for GGUCCGUUGGCGUAAUGGUAACGCGUUUCCCUCCUAAGGAGAAGACUGCGGGUUCGAGUCCCGUAUGGGGUG reads -0.264; that for GGUCCGUUGGCGUAAUGGUAACGCGUUUCCCUCCUAAGGAGAAGACUGCGGGUUCGAGUCCCGUAAGGAGUG, -0.201; that for GGUCCGUUGGCGUAAUGGUAACGCGUUUCCCUCCUAAGGAGAAGAUUGCGGGUUCGAGUCCCGUACGGGGUG, -0.169.
On to GGUCCGUUGGCGUAAUGGUAACGCGUUUCCCUCCUAAGGAGAAGAUUGCGGGUUCGAGUCCCGUAUGGAAUG, for which the “yeast fitness (ln)” value was -0.214.
Regarding GGUCCGUUGGCGUAAUGGUAACGCGUUUCCCUCCUAAGGAGAAGAUUGCGGGUUCGAGUCCCGUAAGGAUCG, the “yeast fitness (ln)” value was -0.143.
Consider GGUCCGUUGGCGUAAUGGUAACGCGUUUCCCUCCUAAGGAGAAGAUUGCGGGUUCGAGUCCCGUAAGGAGCG, for which the “yeast fitness (ln)” value was -0.0963.
The result for GGUCCGUUGGCGUAAUGGUAACGCGUUUCCCUCCUAAGGAGAAGAUUGCGGGUUCGAGUCCCGUAUGGAUUG reads -0.308; that for GGUCCGUUGGCGUAAUGGUAACGCGUUUCCCUCCUAAGGAGACGACUGCGGGUUCGAGUCCCGUAUGGAUUG, -0.333.
With GGUCCGUUGGCGUAAUGGUAACGCGUUUCCCUCCUAAGGAGAAGACUGCGGGUUCGAGUCCCGUAAGGAAUG, the “yeast fitness (ln)” value is -0.148.
The result for GGUCCGUUGGCGUAAUGGUAACGCGUUUCCCUCCUAAGGAGACGACUGCGGGUUCGAGUCCCGUAUGGAUCG reads -0.205.
The value for GGUCCGUUGGCGUAAUGGUAACGCGUUUCCCUCCUAAGGAGAAGACUGCGGGUUCGAGUCCCGUAUGGAUUG was -0.281; that for GGUCCGUUGGCGUAAUGGUAACGCGUUUCCCUCCUAAGGAGAAGACUGCGGGUUCGAGUCCCGUAUGGAUCG was -0.0967.
The value for GGUCCGUUGGCGUAAUGGUAACGCGUUUCCCUCCUAAGGAGAAGACUGCGGGUUCGAGUCCCGUAUGGAGCG was -0.147; that for GGUCCGUUGGCGUAAUGGUAACGCGUUUCCCUCCUAAGGAGAAGACUGCGGGUUCGAGUCCCGUACGGAUCG was -0.0184; that for GGUCCGUUGGCGUAAUGGUAACGCGUUUCCCUCCUAAGGAGAAGACUGCGGGUUCGAGUCCCGUACGGAGCG was -0.136.
Take GGUCCGUUGGCGUAAUGGUAACGCGUUUCCCUCCUAAGGAGAAGAUUGCGGGUUCGAGUCCCGUACGGAUUG: the “yeast fitness (ln)” value is -0.0474.
The value for GGUCCGUUGGCGUAAUGGUAACGCGUUUCCCUCCUAAGGAGAAGAUUGCGGGUUCGAGUCCCGUACGGAAUG was -0.099; that for GGUCCGUUGGCGUAAUGGUAACGCGUUUCCCUCCUAAGGAGAAGAUUGCGGGUUCGAGUCCCGUAAGGGGCG was -0.163; that for GGUCCGUUGGCGUAAUGGUAACGCGUUUCCCUCCUAAGGAGAAGAUUGCGGGUUCGAGUCCCGUAAGGGUCG was -0.0493.
On to GGUCCGUUGGCGUAAUGGUAACGCGUUUCCCUCCUAAGGAGAAGAUUGCGGGUUCGAGUCCCGUAUGGAGUG, for which the “yeast fitness (ln)” value was -0.175.
The result for GGUCCGUUGGCGUAAUGGUAACGCGUUUCCCUCCUAAGGAGAAGACUGCGGGUUCGAGUCCCGUAUGGAGUG reads -0.21; that for GGUCCGUUGGCGUAAUGGUAACGCGUUUCCCUCCUAAGGAGAAGAUUGCGGGUUCGAGUCCCGUAAGGAUUG, -0.134; that for GGUCCGUUGGCGUAAUGGUAACGCGUUUCCCUCCUAAGGAGAAGAUUGCGGGUUCGAGUCCCGUAUGGGUUG, -0.376.
The result for GGUCCGUUGGCGUAAUGGUAACGCGUUUCCCUCCUAAGGAGAAGAUUGCGGGUUCGAGUCCCGUAAGGGGUG reads -0.184.
Turning to GGUCCGUUGGCGUAAUGGUAACGCGUUUCCCUCCUAAGGAGAAGACUGCGGGUUCGAGUCCCGUACGGGACG, the “yeast fitness (ln)” value was -0.0592.
The result for GGUCCGUUGGCGUAAUGGUAACGCGUUUCCCUCCUAAGGAGAAGAUUGCGGGUUCGAGUCCCGUAUGGGAUG reads -0.312.
In the case of GGUCCGUUGGCGUAAUGGUAACGCGUUUCCCUCCUAAGGAGAAGACUGCGGGUUCGAGUCCCGUAUGGGUUG, the “yeast fitness (ln)” value was -0.433.
The value for GGUCCGUUGGCGUAAUGGUAACGCGUUUCCCUCCUAAGGAGAAGAUUGCGGGUUCGAGUCCCGUAUGGAACG was -0.0703; that for GGUCCGUUGGCGUAAUGGUAACGCGUUUCCCUCCUAAGGAGAAGAUUGCGGGUUCGAGUCCCGUAAGGAACG was -0.0734.
The value for GGUCCGUUGGCGUAAUGGUAACGCGUUUCCCUCCUAAGGAGAAGAUUGCGGGUUCGAGUCCCGUACGGGGCG was -0.355.
As to GGUCCGUUGGCGUAAUGGUAACGCGUUUCCCUCCUAAGGAGAAGAUUGCGGGUUCGAGUCCCGUACGGGUCG, the “yeast fitness (ln)” value was -0.0139.
The value for GGUCCGUUGGCGUAAUGGUAACGCGUCUCCCUCCUAAGGAGAAGAUUGCGGGUUCGAGUCCCGUACGGAACG was -0.0208; that for GGUCCGUUGGCGUAAUGGUAACGCGUUUCCCUCCUAAGGAGAAGACUGCGGGUUCGAGUCCCGUAAGGAACG was -0.0584; that for GGUCCGUUGGCGUAAUGGUAACGCGUUUCCCUCCUAAGGAGAAGACUGCGGGUUCGAGUCCCGUAUGGAACG was -0.0998.
